What was measured:
Type in all cases: ADME
Conditions in all cases: cattle, isolated protein; call rule not given here
Albumin [1] = molecular target: T1, Albumin (Bos taurus, UniProt P02769); experiment: Binding affinity to bovine serum albumin assessed as isoemissive point up to 20 uM by fluorescence spectroscopic analysis relative to control
In short: (§1)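 Fluorescence titration of 10 µM BSA in 0.1 M phosphate buffer pH 7.4 with compound at 0–20 µM, diluted from DMSO stocks. Excitation 280 nm, slit 10 nm, 1 cm quartz cell, 300 K. Changes in the 350 nm Trp emission, new bands near 370–373 nm and isoemissive points are read against BSA alone.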

Albumin [2] = molecular target: T1, Albumin; experiment: Binding affinity to bovine serum albumin assessed as red shift in emission intensity up to 20 uM by fluorescence spectroscopic analysis relative to control; in short: as §1
Albumin [3] = molecular target: T1, Albumin; experiment: Binding affinity to bovine serum albumin assessed as hyperchromicity in absorption spectra up to 20 uM after 5 mins by UV-visible spectroscopic analysis relative to control
In short: (§2)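 UV-visible absorption titration of 10 µM BSA in 0.1 M phosphate buffer pH 7.4 with increasing compound, 0–20 µM. Compounds diluted from DMSO stocks into buffer. Spectra recorded 200–800 nm in a 1 cm quartz cell at 300 K after 5 min equilibration. The BSA band is at 279 nm; changes are compared with BSA alone.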

Albumin [4] = molecular target: T1, Albumin; experiment: Binding affinity to bovine serum albumin assessed as binding constant in absorption spectra by Benesie-Hildebrand plot analysis
In short: (§3)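 BSA, 10 µM, in 0.1 M phosphate buffer pH 7.4, titrated with compound (0–20 µM per the figure; diluted from 10⁻³ mol L⁻¹ DMSO stocks). Run at 300 K in a 1 cm quartz cell. UV spectra taken 200–800 nm after 5 min equilibration; fluorescence excited at 280 nm, emission 351 nm, slit 10 nm. K is the intercept/slope ratio of a linear fit of 1/(A₀−A) or 1/(F₀−F) vs 1/[compound].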

Albumin [5] = molecular target: T1, Albumin; experiment: Binding affinity to bovine serum albumin assessed as binding constant in emission spectra by Benesie-Hildebrand plot analysis; in short: as §3
Albumin [6] = molecular target: T1, Albumin; experiment: Binding affinity to bovine serum albumin assessed as enhancement in emission spectra up to 20 uM by fluorescence spectroscopic analysis relative to control; in short: as §1
Albumin [7] = molecular target: T1, Albumin; experiment: Binding affinity to bovine serum albumin up to 20 uM after 5 mins by fluorescence spectroscopic analysis; in short: as §1
Albumin [8] = molecular target: T1, Albumin; experiment: Binding affinity to bovine serum albumin assessed as change in hyperchromicity in absorption spectra up to 20 uM after 5 mins by UV-visible spectroscopic analysis relative to control; in short: as §2

T1 sequence (P02769 whole entry): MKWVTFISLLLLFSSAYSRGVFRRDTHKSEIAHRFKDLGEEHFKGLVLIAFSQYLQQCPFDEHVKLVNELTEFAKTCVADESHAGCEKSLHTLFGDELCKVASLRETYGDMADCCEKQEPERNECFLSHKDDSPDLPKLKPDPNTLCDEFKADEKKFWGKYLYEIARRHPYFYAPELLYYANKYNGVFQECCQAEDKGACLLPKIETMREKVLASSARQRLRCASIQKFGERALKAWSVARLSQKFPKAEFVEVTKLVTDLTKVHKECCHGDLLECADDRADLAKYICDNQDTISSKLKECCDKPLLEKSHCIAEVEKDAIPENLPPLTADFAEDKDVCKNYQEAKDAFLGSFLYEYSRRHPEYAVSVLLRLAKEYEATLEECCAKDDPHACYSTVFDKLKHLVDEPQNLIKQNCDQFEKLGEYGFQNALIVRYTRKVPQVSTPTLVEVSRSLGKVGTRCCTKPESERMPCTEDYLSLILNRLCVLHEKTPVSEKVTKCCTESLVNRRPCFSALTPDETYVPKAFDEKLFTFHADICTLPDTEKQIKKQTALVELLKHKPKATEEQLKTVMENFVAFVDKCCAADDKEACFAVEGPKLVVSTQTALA

Compound | Activity (Albumin [1]) [nm] | Activity (Albumin [2]) [nm] | Activity (Albumin [3]) [%] | K (Albumin [4]) | K (Albumin [5]) | Activity (Albumin [6]) [%] | Activity (Albumin [7]) | Activity (Albumin [8])
NNc1nc(Nc2ccc(-c3nc4ccccc4[nH]3)cc2)nc(N2CCOCC2)n1 |  |  |  |  |  |  | Not Active | Not Active
c1ccc2[nH]c(-c3ccc(Nc4nc(NC5CCCCC5)nc(N5CCOCC5)n4)cc3)nc2c1 | 349 | 17 | 85.87 | 1 ×10⁵ /M | 1.6 ×10⁵ /M | 23.12 |  | 
c1ccc(CNc2nc(Nc3ccc(-c4nc5ccccc5[nH]4)cc3)nc(N3CCOCC3)n2)cc1 | 352 | 24 | 88.44 | 1.2 ×10⁴ /M | 1.8 ×10⁵ /M | 42.06 |  | 
c1ccc2[nH]c(-c3ccc(Nc4nc(NCCN5CCOCC5)nc(N5CCOCC5)n4)cc3)nc2c1 | 345 | 23 | 85.95 | 8.4 ×10⁴ /M | 5.7 ×10⁴ /M | 57.22 |  | 
c1ccc2[nH]c(-c3ccc(Nc4nc(N5CCCC5)nc(N5CCOCC5)n4)cc3)nc2c1 | 341 | 22 | 65.29 | 1 ×10⁵ /M | 5.4 ×10⁴ /M | 68.99 |  | 
OCCNc1nc(Nc2ccc(-c3nc4ccccc4[nH]3)cc2)nc(N2CCOCC2)n1 | 340 | 23 | 90.6 | 9.5 ×10⁴ /M | 8 ×10⁴ /M | 71.82 |  | 
c1coc(-c2nc(Nc3ccc(-c4nc5ccccc5[nH]4)cc3)nc(N3CCOCC3)n2)c1 |  |  |  |  |  |  | Not Active | Not Active
c1ccc2[nH]c(-c3ccc(Nc4nc(N5CCOCC5)nc(N5CCOCC5)n4)cc3)nc2c1 | 350 | 24 | 72.93 | 7 ×10⁴ /M | 6.9 ×10⁴ /M | 63.43 |  | 
c1csc(-c2nc(Nc3ccc(-c4nc5ccccc5[nH]4)cc3)nc(N3CCOCC3)n2)c1 |  |  |  |  |  |  | Not Active | Not Active

Continued, values first:

Activity (Albumin [1]) [nm] | Activity (Albumin [2]) [nm] | Activity (Albumin [3]) [%] | K (Albumin [4]) | K (Albumin [5]) | Activity (Albumin [6]) [%] | Activity (Albumin [7]) | Activity (Albumin [8]) | Compound
339 | 22 | 75.98 | 8.5 ×10⁴ /M | 2.6 ×10⁴ /M | 77.53 |  |  | CN1CCN(c2nc(Nc3ccc(-c4nc5ccccc5[nH]4)cc3)nc(N3CCOCC3)n2)CC1
347 | 22 | 70.53 | 6.3 ×10⁴ /M | 1.3 ×10⁵ /M | 69.01 |  |  | NCCNc1nc(Nc2ccc(-c3nc4ccccc4[nH]3)cc2)nc(N2CCOCC2)n1
343 | 25 | 68.72 | 1.2 ×10⁵ /M | 5.4 ×10⁴ /M | 73.21 |  |  | OCCN1CCN(c2nc(Nc3ccc(-c4nc5ccccc5[nH]4)cc3)nc(N3CCOCC3)n2)CC1
 |  |  |  |  |  | Not Active | Not Active | FC(F)(F)c1ccc(-c2nc(Nc3ccc(-c4nc5ccccc5[nH]4)cc3)nc(N3CCOCC3)n2)cc1
